Measured values reported in ChEMBL document CHEMBL3596186, “Synthesis and biological evaluation of diarylthiazole derivatives as antimitotic and antivascular agents with potent antitumor activity” (Bioorg Med Chem, 2015).
Activity calls are given as the source filed them. No cut-off for these calls is given here.

Columns and labels:
HCT-116 [1] = assay: Induction of apoptosis in human HCT116 cells assessed as viable cells at 1 uM after 48 hrs by annexin V/propidium iodide staining-based flow cytometry (reference value: 92%); assay type: functional; details: HCT-116, 48 h, read-out: Activity
HepG2 [2] = assay: Induction of apoptosis in human HepG2 cells assessed as late apoptotic cells at 0.2 uM after 24 hrs by annexin V/propidium iodide staining-based flow cytometry (reference value: 3.74%); assay type: functional
HepG2 [3] = assay: Induction of apoptosis in human HepG2 cells assessed as late apoptotic cells at 1 uM after 24 hrs by annexin V/propidium iodide staining-based flow cytometry (reference value: 3.74%); assay type: functional
HCT-116 [4] = assay: Cell cycle arrest in human HCT116 cells assessed as accumulation at G1 phase at 1 uM after 24 hrs by flow cytometry (reference value: 53.98%); assay type: functional
HCT-116 [5] = assay: Induction of apoptosis in human HCT116 cells assessed as necrotic cells at 0.2 uM after 24 hrs by annexin V/propidium iodide staining-based flow cytometry (reference value: 3.49%); assay type: functional
HCT-116 [6] = assay: Induction of apoptosis in human HCT116 cells assessed as viable cells at 0.2 uM after 24 hrs by annexin V/propidium iodide staining-based flow cytometry (reference value: 92%); assay type: functional; details: HCT-116, 24 h, read-out: Activity
[7] = Antiproliferative activity against human […] cells after 48 hrs by MTT assay; assay type: functional, cell-based
In short: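 HCT116, HepG2, SMMC-7721, SK-OV-3 and A2780s grown in DMEM; A549 and MCF-7 in RPMI-1640; all with 10% FBS and penicillin/streptomycin at 37 °C, 5% CO2. Log-phase cells at 40,000-50,000 cells/mL treated with graded concentrations for 48 h. MTT 3 h, DMSO solubilization, A570. IC50 from percent growth versus untreated control; mean ± SEM of ≥3 independent dose-response experiments.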

SK-OV-3 = assay: Antitumor activity against human SKOV3 cells xenografted in Balb/c athymic nude mouse assessed as tumor growth inhibition at 50 mg/kg, ip administered daily after 42 days; assay type: functional; details: SK-OV-3, ip, 1008 h, read-out: TGI
HCT-116 [8] = assay: Induction of apoptosis in human HCT116 cells assessed as necrotic cells at 1 uM after 48 hrs by annexin V/propidium iodide staining-based flow cytometry (reference value: 3.49%); assay type: functional
HUVEC = assay: Antimigratory activity against HUVEC at 500 nM after 24 hrs by phase contrast microscopy; assay type: functional, cell-based; details: Homo sapiens
In short: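 HUVEC monolayers grown overnight in 6-well plates, scratched with pipet tips, washed twice with PBS, then given fresh EBM2 with vehicle or compound. Imaged by phase contrast at 0 and 24 h (100×). Migrated cells counted manually in 3 separate fields; mean ± SD from three fields.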

HCT-116 [9] = assay: Cell cycle arrest in human HCT116 cells assessed as accumulation at G1 phase at 0.2 uM after 24 hrs by flow cytometry (reference value: 53.98%); assay type: functional
HepG2 [10] = assay: Induction of apoptosis in human HepG2 cells assessed as viable cells at 1 uM after 48 hrs by annexin V/propidium iodide staining-based flow cytometry (reference value: 89.8%); assay type: functional; details: HepG2, 48 h, read-out: Activity
HCT-116 [11] = assay: Induction of apoptosis in human HCT116 cells assessed as viable cells at 0.5 uM after 48 hrs by annexin V/propidium iodide staining-based flow cytometry (reference value: 92%); assay type: functional; details: HCT-116, 48 h, read-out: Activity
HCT-116 [12] = assay: Induction of apoptosis in human HCT116 cells assessed as viable cells at 0.2 uM after 48 hrs by annexin V/propidium iodide staining-based flow cytometry (reference value: 92%); assay type: functional; details: HCT-116, 48 h, read-out: Activity
HepG2 [13] = assay: Antimitotic activity in human HepG2 cells assessed as demolishment of microtubule at 0.5 uM after 24 hrs by DAPI staining-based immmunofluorescence assay; assay type: functional, cell-based
In short: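 HepG2 cells seeded in 6-well plates and treated with compound. Fixed in 4% paraformaldehyde, permeabilized with 0.5% Triton X-100 in PBS, blocked 30 min in 5% goat serum at room temperature. Stained with monoclonal anti-α-tubulin 1 h at room temperature, then fluorescent secondary antibody, nuclei labelled with DAPI. Viewed by fluorescence microscopy.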

[14] = Antiproliferative activity against human doxorubicin-resistant MCF7 cells after 48 hrs by MTT assay; assay type: functional, cell-based; details: MCF7, 48 h
In short: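 MCF-7/ADR (doxorubicin-resistant) and A549/T (taxol-resistant) cells in RPMI-1640 with 10% FBS and penicillin/streptomycin. Log-phase cells at 40,000-50,000 cells/mL exposed to graded concentrations for 48 h. MTT 3 h, DMSO solubilization, absorbance 570 nm. IC50 from percent growth versus untreated control; mean ± SEM of ≥3 independent experiments.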

HepG2 [15] = assay: Cell cycle arrest in human HepG2 cells assessed as accumulation at S phase at 0.5 uM after 24 hrs by flow cytometry (reference value: 23.97%); assay type: functional
HepG2 [16] = assay: Induction of apoptosis in human HepG2 cells assessed as necrotic cells at 1 uM after 48 hrs by annexin V/propidium iodide staining-based flow cytometry (reference value: 1.59%); assay type: functional
HCT-116 [17] = assay: Induction of apoptosis in human HCT116 cells assessed as late apoptotic cells at 0.2 uM after 48 hrs by annexin V/propidium iodide staining-based flow cytometry (reference value: 1.71%); assay type: functional
In short: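 HCT116 cells treated with compound or DMSO for 24 or 48 h, trypsinized, washed twice in PBS and dual-stained with annexin-V and PI. Analysed by flow cytometry: early apoptotic cells scored as annexin-V+/PI−, late apoptotic cells as annexin-V+/PI+.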

Mus musculus = assay: Toxicity in Balb/c athymic nude mouse xenografted with human HCT116 cells assessed as change in feeding and animal behavior at 20 to 50 mg/kg, ip administered daily; assay type: organism-based, HCT-116; details: in vivo
HCT-116 [18] = assay: Induction of apoptosis in human HCT116 cells assessed as late apoptotic cells at 1 uM after 48 hrs by annexin V/propidium iodide staining-based flow cytometry (reference value: 1.71%); assay type: functional
HCT-116 [19] = assay: Cell cycle arrest in human HCT116 cells assessed as accumulation at S phase at 0.2 uM after 24 hrs by flow cytometry (reference value: 25.66%); assay type: functional
HepG2 [20] = assay: Induction of apoptosis in human HepG2 cells assessed as necrotic cells at 0.2 uM after 24 hrs by annexin V/propidium iodide staining-based flow cytometry (reference value: 1.59%); assay type: functional
HepG2 [21] = assay: Cell cycle arrest in human HepG2 cells assessed as accumulation at G2/M phase at 0.5 uM after 24 hrs by flow cytometry (reference value: 11.29%); assay type: functional
HepG2 [22] = assay: Cell cycle arrest in human HepG2 cells assessed as accumulation at S phase at 1 uM after 24 hrs by flow cytometry (reference value: 23.97%); assay type: functional
HCT-116 [23] = assay: Cell cycle arrest in human HCT116 cells assessed as accumulation at S phase at 1 uM after 24 hrs by flow cytometry (reference value: 25.66%); assay type: functional

CCOc1ccc(-c2nc(N)sc2-c2cc(OC)c(OC)c(OC)c2)cc1 showed a viability at 1 µM (HCT-116 [1]) of 20.2%, an Activity (HepG2 [2]) of 6.51% and an Activity (HepG2 [3]) of 8.34%. It also gave an Activity (HCT-116 [4]) of 13.06%, an Activity (HCT-116 [5]) of 3.69% and a viability at 0.2 µM (HCT-116 [6]) of 80.4%. The IC50 [7] was 23 nM, the inhibition in vivo at 50 mg/kg (SK-OV-3) was 72.7% and the Activity (HCT-116 [8]) was 4.06%. The Activity (HUVEC) was “Active”, the Activity (HCT-116 [9]) was 29.2% and the viability at 1 µM (HepG2 [10]) was 25.9%. The viability at 0.5 µM (HCT-116 [11]) was 29.1%, the viability at 0.2 µM (HCT-116 [12]) was 31.1% and the Activity (HepG2 [13]) was “Active”. It also gave an IC50 [14] of 190 nM, an Activity (HepG2 [15]) of 7.29% and an Activity (HepG2 [16]) of 0.4%. The Activity (HCT-116 [17]) was 23.4%, the Activity (Mus musculus) was “Non-toxic” and the Activity (HCT-116 [18]) was 32.6%. The Activity (HCT-116 [19]) was 22%, the Activity (HepG2 [20]) was 0.95% and the Activity (HepG2 [21]) was 62.63%. For the same compound, the Activity (HepG2 [22]) was 7.43% and the Activity (HCT-116 [23]) was 7.71%.
